Measured values from ChEMBL document CHEMBL4673250, “Analogs of nitrofuran antibiotics are potent GroEL/ES inhibitor pro-drugs” (Bioorg Med Chem, 2020).

Assays:
[1] = Selectivity index, ratio of CC50 for human FHC cells to EC50 for Escherichia coli; format: toxicity; details: read-out: Ratio CC50/EC50
Enterococcus faecium = experiment: Antibacterial activity against Enterococcus faecium ATCC 19434 assessed as reduction in bacterial growth by serial dilution method; format: functional, organism-based
Pseudomonas aeruginosa = experiment: Antibacterial activity against Pseudomonas aeruginosa ATCC 10145 assessed as reduction in bacterial growth by serial dilution method; format: functional, organism-based
Acinetobacter baumannii = experiment: Antibacterial activity against Acinetobacter baumannii ATCC 19606 assessed as reduction in bacterial growth by serial dilution method; format: functional, organism-based; details: ATCC 19606 = CIP 70.34 = JCM 6841
Klebsiella pneumoniae = experiment: Antibacterial activity against Klebsiella pneumoniae ATCC 13883 assessed as reduction in bacterial growth by serial dilution method; format: functional, organism-based
[2] = Cytotoxicity against human FHs74Int cells assessed as reduction in cell viability incubated for 48 hrs by alamar blue assay; format: cell-based
How it was run: (§1)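 Alamar Blue viability: cells grown to ~80–90% confluency, seeded 1,500 per well and cultured 24 h without compound, then compound added for a further 48 h; resazurin reagent added and fluorescence monitored over time.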

E. coli GroEL/ES [3] = target: T1, E. coli GroEL/ES (Escherichia coli, UniProt P0A6F5); experiment: Inhibition of Escherichia coli GroEL/ES-mediated refolding of the denatured malate dehydrogenase; format: protein-complex assay
How it was run: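 E. coli GroEL/ES-mediated refolding of denatured MDH as the reporter enzyme. IC50 values are averages from at least four replicates. […] GroEL tetradecamer is present at 50 nM during the refolding cycle. DMSO serves as the negative control.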

FHC = experiment: Cytotoxicity against human FHC cells assessed as reduction in cell viability incubated for 48 hrs by alamar blue assay; format: cell-based; how it was run: as §1
E. coli GroEL/ES [4] = target: T1, E. coli GroEL/ES; experiment: Inhibition of Escherichia coli GroEL/ES-mediated refolding of the denatured malate dehydrogenase in presence of Escherichia coli type 1 NfsB nitroreductase; format: protein-complex assay
How it was run: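 GroEL/ES-dMDH refolding with 10 µg/mL E. coli NfsB added to the initial GroEL/ES-dMDH mix. After compound stamping, NADH (2.4 mM stock) is added and the mix is incubated 10 min at 37°C to bioactivate nitrofurans. Compounds during the refolding cycle span 83 µM to 38 nM (3-fold series).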

[5] = Selectivity index, ratio of CC50 for human FHs 74 cells to EC50 for Escherichia coli; format: toxicity; details: read-out: Ratio CC50/EC50
Staphylococcus aureus = experiment: Antibacterial activity against Staphylococcus aureus ATCC 25923 assessed as reduction in bacterial growth by serial dilution method; format: functional, organism-based
Enterobacter cloacae = experiment: Antibacterial activity against Enterobacter cloacae ATCC 13047 assessed as reduction in bacterial growth by serial dilution method; format: functional, organism-based
Escherichia coli = experiment: Antibacterial activity against Escherichia coli assessed as reduction in bacterial growth by serial dilution method; format: functional, organism-based
How it was run: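 Liquid-culture proliferation in media supplemented with physiological free calcium and magnesium; cultures started at OD600 = 0.01, exposed to 8-point 3-fold dilution series (100 μM to 46 nM), grown to mid-log phase (OD600 ~0.4–0.6), then final OD600 read. E. coli strain NEB 5-alpha (DH5α derivative).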

T1 sequence (P0A6F5 whole entry, looked up): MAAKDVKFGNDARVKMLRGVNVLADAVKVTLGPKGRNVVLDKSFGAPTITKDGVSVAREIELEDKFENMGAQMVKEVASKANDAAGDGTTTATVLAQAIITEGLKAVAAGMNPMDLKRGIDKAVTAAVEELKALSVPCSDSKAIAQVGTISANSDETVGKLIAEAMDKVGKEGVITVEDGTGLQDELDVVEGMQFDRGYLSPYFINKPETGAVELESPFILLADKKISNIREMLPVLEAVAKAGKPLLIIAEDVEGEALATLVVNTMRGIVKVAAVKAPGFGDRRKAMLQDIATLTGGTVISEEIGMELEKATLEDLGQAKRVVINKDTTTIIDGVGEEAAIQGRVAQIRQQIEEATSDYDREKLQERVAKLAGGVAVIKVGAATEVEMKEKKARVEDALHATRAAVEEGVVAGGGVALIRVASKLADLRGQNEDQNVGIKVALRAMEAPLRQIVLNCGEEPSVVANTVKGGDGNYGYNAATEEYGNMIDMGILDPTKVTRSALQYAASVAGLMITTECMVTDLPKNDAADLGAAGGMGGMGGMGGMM

SMILES | selectivity ratio [1] | EC50 (Enterococcus faecium) | EC50 (Pseudomonas aeruginosa) | EC50 (Acinetobacter baumannii) | EC50 (Klebsiella pneumoniae) | CC50 [2] | IC50 (E. coli GroEL/ES [3]) | CC50 (FHC) | IC50 (E. coli GroEL/ES [4]) | selectivity ratio [5] | EC50 (Staphylococcus aureus) | EC50 (Enterobacter cloacae) | EC50 (Escherichia coli)
CN(C)c1ccc(C(=O)N/N=C/c2ccc([N+](=O)[O-])o2)cc1 | > 10 | > 100 µM | > 100 µM | > 100 µM | > 100 µM | 93 µM | 26 µM | > 100 µM | 12 µM | 9.3 | 34 µM | > 100 µM | 10 µM
O=C(N/N=C/c1ccc([N+](=O)[O-])o1)c1ccncc1 | 26 | 13 µM | > 100 µM | 54 µM | 42 µM | 90 µM | > 100 µM | 61 µM | 23 µM | 38 | 9.5 µM | 73 µM | 2.4 µM
O=[N+]([O-])c1ccc(O)c2ncccc12 [NITROXOLINE] | – | 18 µM | 99 µM | 2.5 µM | 2.8 µM | – | – | – | – | – | 9.5 µM | 6.6 µM | 4 µM
O=C(N/N=C/c1ccc([N+](=O)[O-])o1)c1cccs1 | 198 | 24 µM | > 100 µM | 82 µM | 16 µM | 71 µM | > 100 µM | 83 µM | 7.7 µM | 168 | 7.1 µM | 40 µM | 0.42 µM
